# Compound activity (PubChem BioAssay)
# HTR2A ag: mouse Htr2a agonists via beta-arrestin recruitment, primary screen, cell-based, luminescence; 360,000 compounds, 0.66% hits; CHO-K1 mHTR2A beta-arrestin complementation; percent of 30 µM serotonin response; 5-hydroxytryptamine receptor 2A (Mus musculus), P35363; AID 624169, 2012; activation, % at 7.6 µM;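 active = activation above a run cutoff, the mean activation of all tested compounds plus 3 SD, cut at about 14% in these data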;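 note: 0% = plate median of compound wells and 100% = 30 µM serotonin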
# CXCR6 block: CXCR6 receptor inhibitors, primary screen, cell-based, beta-arrestin, luminescence, CHO-K1 PathHunter, 1536-well. C-X-C chemokine receptor type 6 (Homo sapiens), O00574. inhibition, % at 20 µM. 360,000 compounds, 0.36% hits. AID 602244, 2012; in the data active = inhibition above about 34%, passing the limit was not always enough;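 note: antagonist mode with CXCL16 agonist at 10 nM final; 0% = 10 nM CXCL16 with DMSO and 100% = unstimulated wells without agonist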
# EBI2 block: EBI2 receptor antagonists, beta-arrestin recruitment, primary screen, cell-based, luminescence, 7a,25-OHC stimulation, uHTS; 7a,25-OHC stimulated; inhibition, % at 5 µM; 360,000 compounds, 0.81% hits; in the data active = inhibition above about 38%;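 note: enzyme fragment complementation signal reports receptor beta-arrestin coupling in cells; 0% = agonist plus DMSO wells and 100% = wells without agonist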
# APJ agonist: agonists of human apelin receptor APJ, primary screen, CHO-K1 cells, PathHunter beta-arrestin, luminescence; AID 2520, 2010; 0% DMSO wells, 100% apelin; activation, % at 20 µM; 330,000 compounds, 0.11% hits; P35414;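 active = activation more than six SD over the plate average, tested at 20 µM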;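 note: 0% = DMSO alone and 100% = apelin-13 at 10 nM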
#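 Assay system: CHO-K1 APJ beta-arrestin complementation cell line / Compound: single test compound dose, 20 µM final, 1% DMSO / Times: overnight seeding, 90 min compound at 25 °C, 1 h detection / Technique: beta-gal luminescence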
# APJ antag: antagonists of human apelin receptor APJ, primary screen, CHO-K1 cells, beta-arrestin complementation, luminescence; inhibition, % at 20 µM; 330,000 compounds, 0.32% hits;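 active = inhibition above about 40% at 20 µM, limit read from the data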;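 note: cells challenged with 10 nM apelin-13 agonist together with compound; plate controls were apelin-13 plus DMSO wells for no effect and DMSO wells lacking apelin-13 for full effect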
# CCR6 antagonist: CCR6 receptor antagonists, primary screen, cell-based, CHO-K1, luminescence, beta-arrestin, uHTS; C-C chemokine receptor type 6 (Homo sapiens), P51684; CHO-K1 CCR6 PathHunter beta-arrestin, CCL20-stimulated; inhibition, % at 20 µM; 340,000 compounds, 0.49% hits;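 active = compounds whose inhibition of the agonist-driven luminescence signal at 20 µM reaches about 50%, limit read from the data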;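 note: cells stimulated with CCL20 at 14 nM final; plate controls were DMSO with CCL20 for no effect and DMSO without agonist for full effect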
# Target sequence (P51684 whole entry, looked up): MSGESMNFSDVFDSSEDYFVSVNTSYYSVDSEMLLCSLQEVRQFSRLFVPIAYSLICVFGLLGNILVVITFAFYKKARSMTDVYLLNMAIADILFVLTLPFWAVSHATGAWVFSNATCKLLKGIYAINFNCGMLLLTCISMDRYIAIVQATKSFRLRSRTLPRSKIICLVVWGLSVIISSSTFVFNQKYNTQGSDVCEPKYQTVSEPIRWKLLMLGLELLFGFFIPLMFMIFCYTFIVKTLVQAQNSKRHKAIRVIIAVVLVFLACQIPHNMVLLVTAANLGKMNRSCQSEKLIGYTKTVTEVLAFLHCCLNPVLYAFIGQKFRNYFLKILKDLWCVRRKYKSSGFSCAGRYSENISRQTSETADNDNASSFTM
# MOR ag counter: OPRM1 agonists via beta-arrestin recruitment, confirmation, counter-screen for mouse HTR2A agonist project, cell-based, luminescence, single concentration. U2OS OPRM1 beta-arrestin PathHunter; DMSO 0%, DAMGO 9.3 µM 100%. shares compounds with HTR2A ag. activation, % at 9.3 µM. 2,300 compounds, 5.3% hits;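 active = mean activation above the mean of DMSO-only wells plus 3 SD, cut at about 0.5% in these data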
# m5-HT2A ag conf: mouse HTR2A agonists, beta-arrestin recruitment, confirmation, cell-based, luminescence, CHO-K1 PathHunter, triplicate; AID 624381, 2012; activation, % at 7.6 µM; 2,300 compounds, 19% hits; shares compounds with HTR2A ag; DMSO 0%, 30 µM serotonin 100%;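 active = mean activation across triplicates above the hit threshold derived in the original primary screen, cut at about 15% in these data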
# The depositor's hits bear a star; x = not tested or not shown. In the library only some 2.1% were active in any assay of this set; here they are far more common.
SMILES,HTR2A ag,CXCR6 block,EBI2 block,APJ agonist,APJ antag,CCR6 antagonist,MOR ag counter,m5-HT2A ag conf
O=C1CCCC(=O)N1c1ccc(O)cc1,-1,1,4,0,2,9,x,x
CC[N+](C)(CC)CC(O)COCC1COc2ccccc2O1 (centres undefined),16*,-2,-2,-1,-10,-5,-1,-2
c1ccc(C2=NN(c3ccccc3)CC2)cc1,1,-6,-3,-5,5,14,x,x
CCOC(=O)c1c(S(=O)(=O)NCC(=O)Nc2ccc(F)cc2F)c(C)n(C)c1C,8,4,0,-2,-9,12,x,x
Cn1cc(NC(=O)OCc2ccc(Cl)cc2)c(C(F)(F)F)n1,-4,-4,2,-2,-6,-2,x,x
Fc1cccc(CCN2C(=S)NC[C@@H]2Cc2ccccc2)c1,-2,0,-1,-4,-36,-6,x,x
CCOCCn1c(=O)c2c(nc3n2CC(C)CN3CCc2ccccc2)n(C)c1=O (centres undefined),15*,1,2,-2,1,-3,0,-1
CN1CCN(C(c2ccc(C(F)(F)F)cc2)c2cc(Cl)c3cccnc3c2O)CC1 (centres undefined),x,x,x,-3,13,x,x,x
CS(=O)(=O)c1ccc(Nc2nc(C(N)c3ccccc3)cs2)cc1 (centres undefined),5,-6,-7,x,x,x,x,x
CSc1nc(C)cc(NC(N)=O)n1,15*,7,-7,-8,9,-2,0,0
CC(Sc1ncnc2sc(-c3ccccc3)cc12)C(N)=O (centres undefined),-1,0,-1,2,3,-5,x,x
O=C(Cc1ccc(NC(=O)C2CCCN(C(=O)C3CC3)C2)cc1)Nc1cccc(C(=O)N2CCCC2)c1 (centres undefined),15*,-9,-5,x,x,-7,-1,-4
Cc1ccccc1OCCn1cc(/C=C(\C#N)C(=O)NCc2ccco2)c2ccccc21,-3,4,26,-3,8,4,x,x
Cc1ccc(S(=O)(=O)Nc2c(C)n(C)n(-c3ccccc3)c2=O)cc1C(=O)OCC(=O)N1CCCC(C)C1 (centres undefined),16*,-14,2,-3,14,3,-1,1
O=C(CSc1nnc(C2CC2)n1CC1CCCO1)Nc1cccc(Cl)c1 (centres undefined),1,-7,0,-2,-2,-3,x,x
Cc1ccc(NC(=O)Nn2cnnc2)cc1,16*,4,-12,-3,-7,4,-1,0
C=CCN=c1scc(-c2ccco2)n1/N=C/c1ccc(O)c(O)c1O,16*,-3,3,-1,-49,14,1.9*,129*
COc1ccc(/C(N)=N/OC(=O)c2cccc([N+](=O)[O-])c2)cc1,-4,-17,5,0,-47,-15,x,x
CCCn1c(=O)c(C(=O)Nc2cccc(C)n2)c(O)c2ccccc21,4,3,-4,0,-11,-6,x,x
CC1CN(C(=O)CS(=O)(=O)Cc2ccc(Cl)cc2)CC(C)O1 (centres undefined),15*,3,-3,-5,4,1,-1,1
Cc1ccc(NC(=O)C2(C)CCN2C(=O)c2ccccc2CCc2ccccc2)cc1C (centres undefined),-12,7,22,x,x,x,x,x
CN1CCc2cccc3c2C1Cc1ccc(O)c(O)c1-3 (centres undefined),44*,-10,-12,3,-4,-2,0.6*,135*
O=C(NCC1OCCc2ccccc21)c1ccc(NC(=O)c2ccc(Cl)cc2Cl)cc1 (centres undefined),16*,-6,8,2,10,3,0.8*,11
COc1ccc(O)c(-c2[nH]ncc2C(=O)c2ccccc2C)c1,-6,5,7,-3,-3,-10,x,x
CCN(CC)C(=O)COC(=O)C1=NN(c2cc(C)ccc2C)C(=O)CC1,-7,8,9,0,-5,6,x,x
SMILES,HTR2A ag,CXCR6 block,EBI2 block,APJ agonist,APJ antag,CCR6 antagonist,MOR ag counter,m5-HT2A ag conf
Cc1nc2c(nnn2Cc2c(Cl)cccc2Cl)c(=O)[nH]1,19*,-4,2,-1,0,15,0,5
Cc1ccc(Sc2ccc(S(=O)(=O)Nc3ccc(C(=O)O)cc3)cc2)cc1C,-4,2,14,-5,10,-4,x,x
O=C(O)CCCCCN1C(=O)/C(=C\c2ccc(-c3ccc(Cl)cc3)o2)SC1=S,3,22,1,-5,10,21,x,x
CC(C)c1ccccc1N=C1SCCCN1C(=O)c1cccc(N2C(=O)CCC2=O)c1,7,-10,4,-6,1,2,x,x
Cc1c(NC(=O)C2CC(c3ccc(F)cc3)=NO2)c(=O)n(-c2ccccc2)n1C (centres undefined),15*,-3,2,0,-24,18,0,2
Nc1ccc2nc(-c3ccccc3)[nH]c2c1,15*,0,-7,4,-10,-6,0,-5
Cc1cccc(C)c1OCC(O)CN1CCN(c2ccccc2)CC1 (centres undefined),15*,1,21,-4,-6,14,0,61*
COCC(=O)Nc1c(C(=O)Nc2ccccc2OC)oc2ccccc12,15*,-5,10,-3,-6,7,0,-6
COCCNC(=S)N(CCc1c(C)[nH]c2ccc(F)cc12)Cc1ccco1,28*,4,17,-4,2,15,0,-3
Clc1cccc(Oc2ncccn2)c1,1,1,-14,-3,-4,0,x,x
COC(=O)CNc1n[nH]c(=S)[nH]c1=O,17*,2,-2,-1,13,5,-1,-2
CCC1(c2ccc(F)cc2)NC(=O)N(CC(=O)Nc2ccccc2C)C1=O (centres undefined),14*,3,-15,2,-3,2,-1,-4
